Test results reported in ChEMBL document CHEMBL4725432, “Dethioacylation by Sirtuins 1-3: Considerations for Drug Design Using Mechanism-Based Sirtuin Inhibition” (ACS Med Chem Lett, 2020).
Structures can show the parent of a compound that is named as a salt. Active and inactive are the calls of the source. No cut-off for these calls is given here. Non-standard residues stand in square brackets, D forms with d. Residues, ends and D or L forms follow the SMILES beside them. *: point of attachment. Lys(Thioacetyl) = CC(=S)NCCCC[C@H](N)C(=O)O; AMC = Cc1cc(=O)oc2cc(N*)ccc12; Cbz = O=C(OCc1ccccc1)*; Propionyl = CCC(=O)*; Tfa = O=C(C(F)(F)F)*; Butyryl = CCCC(=O)*; NHiPr = CC(C)N*

Columns and labels:
[1] = target: T1, NAD-dependent protein deacetylase sirtuin-2 (Homo sapiens) (UniProt Q8IXJ6); assay: Inhibition of human C-terminal His-tagged SIRT2 (50 to 356 residues) expressed in Escherichia coli using Ac-Gln-Pro-Lys-Lys(pro)-AMC (oxo-11) as substrate at 100 uM by fluorescence assay relative to control
T1 sequence (whole entry): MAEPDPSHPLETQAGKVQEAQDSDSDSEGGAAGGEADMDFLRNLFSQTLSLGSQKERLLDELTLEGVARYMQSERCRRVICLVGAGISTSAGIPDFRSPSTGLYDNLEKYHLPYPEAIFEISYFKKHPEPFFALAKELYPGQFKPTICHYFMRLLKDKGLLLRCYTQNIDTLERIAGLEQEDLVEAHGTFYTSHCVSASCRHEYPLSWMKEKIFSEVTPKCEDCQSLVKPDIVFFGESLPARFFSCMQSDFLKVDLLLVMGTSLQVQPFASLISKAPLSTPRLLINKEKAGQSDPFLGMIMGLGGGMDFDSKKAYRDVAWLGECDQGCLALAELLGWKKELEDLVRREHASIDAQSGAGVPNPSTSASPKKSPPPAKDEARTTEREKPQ

[2] = target: T2, NAD-dependent protein deacetylase sirtuin-1 (Homo sapiens) (UniProt Q96EB6); assay: Inhibition of human recombinant N-terminal GST-tagged SIRT1 (193 to 741 residues) expressed in Escherichia coli using Ac-Gln-Pro-Lys-Lys(Ac)-AMC (oxo-10) as substrate at 100 uM by fluorescence assay relative to control
T2 sequence (whole entry): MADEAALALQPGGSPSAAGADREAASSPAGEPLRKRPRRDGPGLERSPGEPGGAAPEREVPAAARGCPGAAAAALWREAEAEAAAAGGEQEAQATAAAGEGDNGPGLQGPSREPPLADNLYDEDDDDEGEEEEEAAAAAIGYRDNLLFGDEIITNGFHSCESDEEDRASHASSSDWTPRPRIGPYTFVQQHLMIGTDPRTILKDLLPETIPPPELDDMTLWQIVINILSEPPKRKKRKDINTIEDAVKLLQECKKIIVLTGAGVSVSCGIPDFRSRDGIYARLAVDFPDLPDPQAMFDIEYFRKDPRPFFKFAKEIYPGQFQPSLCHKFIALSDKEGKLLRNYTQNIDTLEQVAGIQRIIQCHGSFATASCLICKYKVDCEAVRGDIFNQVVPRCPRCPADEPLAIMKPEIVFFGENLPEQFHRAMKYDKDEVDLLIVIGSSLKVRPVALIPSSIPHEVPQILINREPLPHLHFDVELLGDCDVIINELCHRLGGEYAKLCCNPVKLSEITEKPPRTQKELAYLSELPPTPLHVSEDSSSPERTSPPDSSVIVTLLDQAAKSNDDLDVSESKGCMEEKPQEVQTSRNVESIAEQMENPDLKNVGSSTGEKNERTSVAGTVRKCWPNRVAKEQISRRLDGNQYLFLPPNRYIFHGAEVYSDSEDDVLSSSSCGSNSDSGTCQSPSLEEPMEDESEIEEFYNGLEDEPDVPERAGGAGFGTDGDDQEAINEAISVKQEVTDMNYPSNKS

[3] = target: T3, NAD-dependent protein deacetylase sirtuin-3, mitochondrial (Homo sapiens) (UniProt Q9NTG7); assay: Inhibition of human N-terminal GST-tagged SIRT3 (102 to 399 residues) expressed in Escherichia coli using Ac-Gln-Pro-Lys-Lys(but)-AMC (oxo-12) as substrate at 100 uM by fluorescence assay relative to control
T3 sequence (whole entry): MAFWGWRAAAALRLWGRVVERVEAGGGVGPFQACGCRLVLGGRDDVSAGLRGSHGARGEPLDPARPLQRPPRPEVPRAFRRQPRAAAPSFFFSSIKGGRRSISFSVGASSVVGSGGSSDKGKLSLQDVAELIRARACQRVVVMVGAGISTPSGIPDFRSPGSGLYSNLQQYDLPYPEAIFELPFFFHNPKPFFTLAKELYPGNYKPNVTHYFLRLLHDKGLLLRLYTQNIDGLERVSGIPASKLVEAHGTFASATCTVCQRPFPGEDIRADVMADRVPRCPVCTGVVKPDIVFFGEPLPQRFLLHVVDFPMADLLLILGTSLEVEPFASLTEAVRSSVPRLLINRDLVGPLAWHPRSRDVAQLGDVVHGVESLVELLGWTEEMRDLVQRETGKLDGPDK

[4] = target: T2, NAD-dependent protein deacetylase sirtuin-1 (Homo sapiens); assay: Inhibition of human N-terminal GST-tagged SIRT1 (193 to 741 residues) expressed in Escherichia coli preincubated with NAD+ for 30 mins using Ac-Gln-Pro-Lys-Lys(Ac)-AMC (oxo-10) as substrate at 1 to 100 uM measured after 90 mins by fluorescence assay; details: dose microM 1-100, time 120.0 min
Summary of the method: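 Recombinant SIRT1 (100 nM) preincubated 30 min with compound, either with or without NAD+ (500 μM), before the fluorogenic deacetylation read-out. Single-dose %-inhibition. Two independent experiments in duplicate, standard deviation.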

[5] = target: T2, NAD-dependent protein deacetylase sirtuin-1 (Homo sapiens); assay: Inhibition of SIRT1 in HEK293 cells assessed as increase in p53 acetylation co-treated with TSA at 25 uM for 6 hrs by western blot analysis; assay type: cell-based
Summary of the method: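 HEK293 cells exposed 6 h to compound at 25 μM together with TSA (1 μM). Whole-cell lysates immunoblotted for Ac-p53 (K382) and total p53. Ratio Ac-p53/p53 normalized to DMSO control. Two independent experiments in duplicate, SEM.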

HEK293 = assay: Inhibition of deacetylation activity in HEK293 cell lysate incubated with substrate for 2 hrs at 50 uM measured after 90 mins by fluorescence assay; assay type: functional, subcellular; details: Homo sapiens
Summary of the method: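 Fluorogenic thioacyl or acyl lysine-AMC substrates incubated with fresh HEK293 cell lysate (~65 μg). Deacylation measured by fluorescence. Two independent experiments in duplicate, standard deviation.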

[6] = target: T1, NAD-dependent protein deacetylase sirtuin-2 (Homo sapiens); assay: Inhibition of human recombinant C-terminal His-tagged SIRT2 (50 to 356 residues) deacetylation activity in presence of substrate and NAD+ incubated for 60 mins measured after 90 mins by fluorescence assay
Summary of the method: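 Recombinant SIRT2 (100 nM or 250 nM) incubated with fluorogenic thioacyl or oxo lysine-AMC substrates plus NAD+. Deacylation read by fluorescence. Two independent experiments in duplicate, standard deviation.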

[7] = target: T4, NAD-dependent protein deacetylase sirtuin-1 (Homo sapiens, UniProt Q96EB6); assay: Inhibition of human recombinant N-terminal GST-tagged SIRT1 (193 to 741 residues) expressed in Escherichia coli using Ac-Gln-Pro-Lys-Lys(Ac)-AMC (oxo-10) as substrate by fluorescence assay
T4 sequence (Q96EB6 whole entry): T2 sequence (whole entry)

[8] = target: T2, NAD-dependent protein deacetylase sirtuin-1 (Homo sapiens); assay: Inhibition of human recombinant N-terminal GST-tagged SIRT1 (193 to 741 residues) deacetylation activity in presence of substrate and NAD+ at 15 uM after 60 mins by reversed-phase UPLC-MS analysis relative to control
[9] = target: T3, NAD-dependent protein deacetylase sirtuin-3, mitochondrial (Homo sapiens); assay: Inhibition of human recombinant N-terminal GST-tagged SIRT3 (102 to 399 residues) deacetylation activity in presence of substrate and NAD+ at 15 uM after 60 mins measured by reversed-phase UPLC-MS analysis relative to control
[10] = target: T5, NAD-dependent protein deacetylase sirtuin-2 (Homo sapiens, UniProt Q8IXJ6); assay: Inhibition of human C-terminal His-tagged SIRT2 (50 to 356 residues) expressed in Escherichia coli using Ac-Gln-Pro-Lys-Lys(pro)-AMC (oxo-11) as substrate by fluorescence assay
T5 sequence (Q8IXJ6 whole entry): T1 sequence (whole entry)

[11] = Metabolic stability of compound in human serum assessed as half life incubated for >10 mins measured after 90 mins by HPLC analysis; assay type: ADME, cell-free
[12] = target: T1, NAD-dependent protein deacetylase sirtuin-2 (Homo sapiens); assay: Inhibition of human C-terminal His-tagged SIRT2 (50 to 356 residues) expressed in Escherichia coli using Ac-Gln-Pro-Lys-Lys(pro)-AMC (oxo-11) as substrate at 10 uM by fluorescence assay relative to control
[13] = target: T3, NAD-dependent protein deacetylase sirtuin-3, mitochondrial (Homo sapiens); assay: Inhibition of human N-terminal GST-tagged SIRT3 (102 to 399 residues) expressed in Escherichia coli using Ac-Gln-Pro-Lys-Lys(but)-AMC (oxo-12) as substrate at 10 uM by fluorescence assay relative to control
[14] = Metabolic stability of compound in human serum assessed as drug degradation incubated for >10 mins measured after 90 mins by HPLC analysis; assay type: ADME, cell-free; details: 1.5 h
[15] = target: T4, NAD-dependent protein deacetylase sirtuin-1; assay: Inhibition of human recombinant SIRT1 expressed in Escherichia coli in presence of acyl peptide acetyl-H3K9 as substrate incubated for 5 mins by HPLC analysis

CC(C)NC(=O)[C@H](Cc1c[nH]c2ccccc12)NC(=O)[C@H](CCCCNC(=O)C(F)(F)F)NC(=O)OCc1ccccc1 (Cbz-Lys(Tfa)-Trp-NHiPr)
inhibition [1]: 3% | inhibition [2]: 24% | inhibition [3]: 5% | inhibition [4]: inactive | inhibition [5]: inactive

CC(=O)NCCCC[C@H](NC(=O)[C@H](CCCCN)NC(=O)[C@@H]1CCCN1C(=O)[C@H](CCC(N)=O)NC(C)=O)C(=O)Nc1ccc2c(C)cc(=O)oc2c1 (Ac-QPKK(Ac)-{AMC})
Activity (HEK293): Active | inhibition [6]: Active

CCCC(=S)NCCCC[C@H](NC(=O)OCc1ccccc1)C(=O)N[C@@H](Cc1c[nH]c2ccccc12)C(=O)NC(C)C
IC50 [7]: 540 nM | inhibition [8]: inactive | inhibition [9]: inactive | inhibition [3]: 10% | inhibition [4]: Active | IC50 [10]: 440 nM

CCC(=O)NCCCC[C@H](NC(=O)[C@H](CCCCN)NC(=O)[C@@H]1CCCN1C(=O)[C@H](CCC(N)=O)NC(C)=O)C(=O)Nc1ccc2c(C)cc(=O)oc2c1 (Ac-QPKK(Propionyl)-{AMC})
Activity (HEK293): Active | inhibition [6]: Active

CCNC(=S)NCCCC[C@H](NC(=O)OCc1ccccc1)C(=O)N[C@@H](Cc1c[nH]c2ccccc12)C(=O)NC(C)C
IC50 [7]: 1900 nM | half-life [11]: < 1 h | inhibition [12]: 71% | inhibition [4]: Active | inhibition [13]: 2% | Activity [14]: Not Active

CC(=S)NCCCC[C@H](NC(=O)OCc1ccccc1)C(=O)Nc1ccccc1
IC50 [15]: 6500 nM | inhibition [8]: inactive | inhibition [9]: inactive | inhibition [4]: inactive

CCCC(=O)NCCCC[C@H](NC(=O)[C@H](CCCCN)NC(=O)[C@@H]1CCCN1C(=O)[C@H](CCC(N)=O)NC(C)=O)C(=O)Nc1ccc2c(C)cc(=O)oc2c1 (Ac-QPKK(Butyryl)-{AMC})
Activity (HEK293): Active | inhibition [6]: Active

NC(=O)C1CCCc2c1[nH]c1ccc(Cl)cc21 (stereo not given)
inhibition [4]: inactive | inhibition [5]: Active

CCC(=S)NCCCC[C@H](NC(=O)[C@H](CCCCN)NC(=O)[C@@H]1CCCN1C(=O)[C@H](CCC(N)=O)NC(C)=O)C(=O)Nc1ccc2c(C)cc(=O)oc2c1
Activity (HEK293): Active

CC(=O)N[C@@H](CCC(N)=O)C(=O)N1CCC[C@H]1C(=O)N[C@@H](CCCCN)C(=O)N[C@@H](CCCCNC(C)=S)C(=O)Nc1ccc2c(C)cc(=O)oc2c1 (Ac-QPK[Lys(Thioacetyl)]-{AMC})
Activity (HEK293): Active

CCCCNC(=S)NCCCC[C@H](NC(=O)OCc1ccccc1)C(=O)N[C@@H](Cc1c[nH]c2ccccc12)C(=O)NC(C)C
IC50 [7]: 1130 nM | inhibition [3]: 2% | inhibition [4]: Active | IC50 [10]: 1400 nM

Cc1cc(C)nc(SCC(=O)Nc2ncc(Cc3cccc4ccccc34)s2)n1
inhibition [5]: inactive

CCCC(=S)NCCCC[C@H](NC(=O)[C@H](CCCCN)NC(=O)[C@@H]1CCCN1C(=O)[C@H](CCC(N)=O)NC(C)=O)C(=O)Nc1ccc2c(C)cc(=O)oc2c1
Activity (HEK293): Active

CNC(=S)NCCCC[C@H](NC(=O)OCc1ccccc1)C(=O)N[C@@H](Cc1c[nH]c2ccccc12)C(=O)NC(C)C
half-life [11]: < 1 h | inhibition [4]: Active | inhibition [5]: Active | Activity [14]: Not Active

CC(C)NC(=O)[C@H](Cc1c[nH]c2ccccc12)NC(=O)[C@H](CCCCNC(=O)C(F)F)NC(=O)OCc1ccccc1
inhibition [1]: 17% | inhibition [2]: 29% | inhibition [3]: 9% | inhibition [4]: inactive

CC(C)NC(=O)[C@H](Cc1c[nH]c2ccccc12)NC(=O)[C@H](CCCCNC(N)=S)NC(=O)OCc1ccccc1
IC50 [7]: 980 nM | half-life [11]: > 7 h | inhibition [12]: 28% | inhibition [4]: Active | inhibition [13]: 2%
